High-throughput results: PubChem BioAssay, several laboratories
Mdm2 MdmX PPI: inhibitors of human Mdm2-MdmX association, primary screen, cell-based, luminescence, split luciferase, SaOS-2, uHTS | Protein Mdm4 (Homo sapiens) + E3 ubiquitin-protein ligase Mdm2 (Homo sapiens), … | SaOS-2 split-luciferase Mdm2/MdmX complementation | inhibition, % at 8 µM | 3% of 330,000 active | AID 485346, 2010;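 active = inhibition of at least 50% at 8 µM in the primary screen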
CSC inhib: cancer stem cell viability inhibitors, primary screen, luminescence. cancer stem cell-like cells viability. inhibition, % at 7.5 µM. 1.1% of 300,000 active; in the data active = inhibition above about 75%; tested in HMLE shEcad cells
SKKanGAS inh: S. pyogenes SKKanGAS growth inhibitors in kanamycin, primary screen, streptokinase expression inhibitor project, SKKanGAS strain, BacTiter-Glo luminescence. 1.3% of 300,000 active. AID 1662, 2009. inhibition, % at 7.5 µM. 6 h;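 active = mean replicate score, as percent of positive control median, at least 50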;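 note: strain carries kanamycin resistance gene driven by streptokinase promoter and grows in 40 µg/ml kanamycin; loss of luminescence reflects streptokinase promoter inhibition or plain growth inhibition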
L major viab: Leishmania major promastigote growth inhibition, primary screen; Leishmania major promastigotes, resazurin fluorescence viability; inhibition, % at 10 µM; 9% of 200,000 active; in the data active = inhibition above about 50%;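 note: promastigotes grown with compound for 44 hours at 28 °C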
T cruzi inh: inhibitors of intracellular T. cruzi growth, primary screen, luminescence, NIH3T3 host cells; T. cruzi beta-gal in NIH3T3, 90 h; inhibition, % (test concentration not listed); 1.4% of 300,000 active; AID 1885, 2009;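 active = mean inhibition across valid replicates above about 55%, limit read from the data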;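 note: signal also drops with host cell toxicity which is not excluded here; higher percent means less beta-gal luminescence so fewer parasites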
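Test system: β-gal T. cruzi (Tulahuen C4) inside NIH/3T3 cells / Quantity: 5,000 cells/well / Measured by: luminescence from GalScreen with 0.05% NP40, read after 60 min / Medium: DMEM plus 2% FBS / Measure: parasite load inhibition, % / Reagent: Tulahuen C4 trypomastigotes, 5000/well / Schedule: co-culture of at least 90 h after 3 h attachment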
Beta cell apopt: inhibitors of cytokine-induced beta cell apoptosis, primary screen, luminescence; INS-1E cytokine-induced death, ATP luminescence, 48 h; percent of positive-control rescue, neutral wells zero; protection from apoptosis, % (concentration not given with the values); 0.8% of 300,000 active; AID 435005, 2010;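 active = Every replicate reaches about 75%, or at least half do and their mean reaches it too, limit read from the data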;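 note: higher means more ATP so stronger rescue from cytokine killing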
Mdm2-MdmX conf: Mdm2-MdmX complex disruptors, retested hits, confirmation, luminescence, single concentration. shares compounds with Mdm2 MdmX PPI. Mdm2-MdmX binding, luminescent assay. inhibition, % at 8 µM. 55% of 10,000 active; in the data active = inhibition above about 40%
Full FLuc ctr: full-length luciferase signal inhibition, confirmation, counter-screen for Mdm2/MdmX interaction inhibitor project, cell-based, single concentration, SaOS-2. shares compounds with Mdm2 MdmX PPI. SaOS-2 full-length luciferase counterscreen, luminescence. inhibition, % at 8 µM. 77% of 6,200 active. AID 504607, 2011;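 active = mean inhibition at 8 µM reaching about 37%, which flags the compound as non-specific, limit read from the data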;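 note: p53-null SaOS-2 cells with luciferase driven by a doxycycline-inducible promoter; compound on cells about two nights before reading with doxycycline added after day one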
Hits are given with their value; – = inactive; ? = inconclusive; · = no result given. A selection: hits, their analogues and other compounds. The true share with any hit is near 9.4%.

SMILES	Mdm2 MdmX PPI	CSC inhib	SKKanGAS inh	L major viab	T cruzi inh	Beta cell apopt	Mdm2-MdmX conf	Full FLuc ctr
COc1ccc(/C=C2\SC(=S)N(CCC(=O)Nc3cccc(O)c3)C2=O)cc1OC	–	–	–	·	–	–	·	·
Cc1c(C=O)c2ccccn2c1C(=O)c1cccs1	–	·	–	–	–	–	·	·
COc1ccc2nc(Nc3nc(CSc4nc5ccccc5[nH]4)cc(=O)[nH]3)nc(C)c2c1	65	–	–	100	–	77	52	46
COc1ccc(N2C(=O)NC(NC(=O)C(C)(C)C)(C(F)(F)F)C2=O)cc1 (centres undefined)	–	–	–	·	–	–	·	·
CCN1CCN(c2cc(C)c3cc(NC(=O)c4cncc(Br)c4)ccc3n2)CC1	66	–	–	100	–	–	–	·
COc1ccc2c(c1)c(CC(=O)Nc1ccc(C(C)=O)cc1)c(C)n2C(=O)c1ccc(Cl)cc1	–	–	–	–	–	–	·	·
Fc1ccc(-c2nc3cnccn3c2NC2CCCC2)cc1	–	–	–	–	–	–	·	·
COc1cccc(C2CC(=O)Nc3cc4c(cc32)OCCO4)c1OC(C)C (centres undefined)	–	–	·	–	·	·	·	·
CC(=O)c1ccc(N2CCN(C(=O)C3(S(=O)(=O)c4ccc(Cl)cc4)CC3)CC2)cc1	–	–	–	–	–	–	·	·
COc1nn(-c2ccccc2)c(=O)c(Cl)c1Cl	100	–	–	·	–	–	62	–
Cc1cccc(C)c1N(CC(=O)Nc1cc(Cl)ccc1Oc1ccccc1)S(C)(=O)=O	–	–	–	–	–	–	·	·
Cc1ccc(NC(=O)/C(C#N)=C/c2cn(CC(=O)NCc3ccco3)c3ccccc23)cc1C	68	–	–	–	–	–	50	75
CCOC(=O)c1ccc2ncc(C(=O)OCC)c(NCCN3CCOCC3)c2c1	–	–	–	·	–	–	·	·
N#Cc1cc([N+](=O)[O-])ccc1Oc1cccc(/C=N/NC(=O)c2cccc(Cl)c2)c1	62	–	–	–	68	–	–	·
Cc1ccc2c(c1)c1c(n2CC(O)CNC2CCCC2)CCCC1 (centres undefined)	57	–	–	·	–	–	–	77
COc1cc(NC(=O)c2cccc3c2C(=O)N(Cc2cccnc2)C3)cc(OC)c1OC	52	–	–	–	–	–	48	95
O=C(CN1C(=O)c2ccccc2S1(=O)=O)N1CCc2ccccc2C1	55	–	–	–	–	–	–	77
CCCCCCCCCn1c2c(c(=N)c3c1CCC3)CCCC2	98	·	–	100	58	·	96	–
CCC(=O)c1cn(CC(=O)Nc2ccc(C)cc2C)c2ccccc12	–	–	–	·	–	–	·	·
CN(CC(=O)Nc1ccc(F)c(F)c1F)C(=O)c1ccc(-n2cncn2)cc1	–	·	·	·	·	–	·	·
COc1ccc(-c2ccc([C@H]3[C@@H]4C=CCC[C@@]4(C)C(=O)N3Cc3ccccc3)c(F)c2)cc1OC	63	–	52	·	67	–	–	·
CC1(C)Cc2c(c(N3CCOCC3)nc3sc(-c4ccc(C(=O)O)o4)c(N)c23)CO1	–	–	–	–	–	–	·	·
Cc1cccc(/C=N/NC(=O)Cn2nnnc2N)n1	–	–	–	·	–	–	·	·
Cc1ccc(NC(=O)CNC(=O)c2ccc(C)o2)cc1	–	–	–	·	–	–	·	·
O=C1N[C@@H](Cc2ccccc2)C(=O)N2[C@H]3Nc4ccccc4[C@@]3([C@]34C[C@H]5C(=O)N[C@@H](Cc6ccccc6)C(=O)N5[C@H]3Nc3ccccc34)C[C@@H]12	53	–	–	·	–	–	–	·
SMILES	Mdm2 MdmX PPI	CSC inhib	SKKanGAS inh	L major viab	T cruzi inh	Beta cell apopt	Mdm2-MdmX conf	Full FLuc ctr
COc1ccccc1NC(=O)C(C)OC(=O)CC1CCCCC1 (centres undefined)	–	·	·	·	·	–	·	·
Cc1ccc2nc3c(cc(C(=O)NC4CCS(=O)(=O)C4)n3Cc3ccccc3)c(=O)n2c1 (centres undefined)	–	–	–	·	–	–	·	·
O=C1C(c2ccnc3ccccc23)=C(O)c2ccccc21	51.7	–	–	–	–	–	–	·
CC1CC(=O)c2c(cc3c(-c4c(O)cc(O)c5c(O)c6c(cc45)OC(C)CC6=O)c(O)cc(O)c3c2O)O1 (centres undefined)	100	–	107	–	71	98	93	–
Cn1cc(/C=C(\C#N)C(=O)Nc2cccc([N+](=O)[O-])c2)c2ccccc21	66	–	–	–	–	–	–	·
CCCOc1c(OC)cccc1C1CC(=O)Nc2cc3c(cc21)OCCO3 (centres undefined)	52	?	–	–	–	–	55	68
O=C(CNC(=O)c1cccc(F)c1)N/N=C/c1ccc(O)c([N+](=O)[O-])c1	–	–	–	–	–	–	·	·
CC(C)n1nc(C(=O)Nc2nc3ccc(S(C)(=O)=O)cc3s2)c2ccccc2c1=O	90.9	–	–	·	–	–	56.8	81.9
Cc1ccc(C(NC(=O)N2CCOCC2)=C(Cl)Cl)cc1F	51	–	–	–	–	–	–	·
Cc1ccc(O)c(NC(=O)c2cc(-c3cccs3)on2)c1	–	–	–	·	–	–	·	·
Clc1ccc2nc(N3CCNCC3)nc(-c3ccccc3)c2c1	64	–	–	101	–	–	–	·
Cc1cc(SCC(=O)OC(C)C(=O)N(C)c2ccccc2)nc2ccccc12 (centres undefined)	–	–	–	·	–	·	·	·
COc1ccc(C(=O)c2cc([N+](=O)[O-])ccc2N2CCN(C)CC2)cc1	–	–	–	–	–	–	·	·
CCCCn1c(N)c(N(CCOC)C(=O)CN2C(=O)C3CCCCC3C2=O)c(=O)[nH]c1=O (centres undefined)	–	·	·	·	·	–	·	·
CCc1ccc(NC(=S)/N=C(\N)Nc2nc(C)c3cc(CC)ccc3n2)cc1	63	–	–	–	–	–	60	60
Cc1cccc(NC(=O)c2nc[nH]c2C(=O)N[C@@H](CCCCNC(=O)OC(C)(C)C)C(=O)OC(C)(C)C)c1	61.3	·	90.8	·	62.0	–	–	·
CCOC(=O)c1ccc(N=c2sc(C(=O)OC)cc(=O)n2C2CC2)cc1	–	–	–	–	–	–	·	·
O=C(Oc1c(-c2ccccc2Cl)oc2ccccc2c1=O)c1ccc(Cl)cc1	67	–	–	55	–	–	53	48
Cc1ccnn1CC(=O)N/N=C/c1cn[nH]c1-c1ccc(F)cc1	–	–	–	·	–	–	·	·
CCOc1cc(N2CCOCC2)c(OCC)cc1NC(=O)c1[nH]c(C)c(C(C)=O)c1C	56	·	·	·	·	–	–	86
